In the library only some 2.4% were active in any assay of this set; here they are far more common.
SIAE primary: human SIAE inhibitors, primary screen, biochemical, fluorescence polarization, FP-Rh probe, 1536-well HTS; inhibition, % at 9.66 µM; Sialate O-acetylesterase (Homo sapiens), Q9HAT2; SIAE FP-Rh probe binding; 370,000 tested, 0.69% active;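 active = inhibition above a cutoff: mean of compounds within the control limits plus 3 SD of those, cut at about 17% in these data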
GSTO1 inh: inhibitors of recombinant GSTO1, primary screen, counter-screen for RBBP9 inhibitor project, biochemical, fluorescence polarization | inhibition, % at 5.96 µM | 300,000 tested, 1.1% active | activity-based probe fluorescence polarization | Glutathione S-transferase omega-1 (Homo sapiens), P78417;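 active = inhibition above the campaign mean inhibition plus 3 SD, cut at about 35% in these data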
TDP2 absorb: human TDP2 enzyme inhibitors, primary screen, biochemical, epi absorbance, recombinant enzyme | Tyrosyl-DNA phosphodiesterase 2 (Homo sapiens), O95551 | 370,000 tested, 0.34% active | T5PNP hydrolysis, p-nitrophenol absorbance 415 nm | AID 720702, 2013 | inhibition, % at 12.8 µM;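 active = inhibition above the mean of all tested compounds plus 3 SD, set per campaign, cut at about 25% in these data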
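System: recombinant human TDP2 / Amount: 120 nM TDP2 per well / Also added: 5 mM T5PNP chromogenic substrate / Doses: 12.8 µM single point, 1% DMSO / Incubation: 2 h at 37 °C / Detection: p-Nitrophenol epi absorbance / Evaluation: % inhibition relative to enzyme-containing and enzyme-free wells / Repeats: singlicate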
PAD4 FP inh: human PAD4 inhibitors, primary screen, biochemical, fluorescence polarization, 1536-well format | Protein-arginine deiminase type-4 (Homo sapiens), Q9UM07 | recombinant PAD4, RCA probe fluorescence polarization | inhibition, % at 6.36 µM | 330,000 tested, 0.41% active;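 active = percent inhibition above a cutoff equal to the mean of all tested compounds plus 3 SD, cut at about 15% in these data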
TCR CD3 inh: inhibitors of human TCR-CD3 interaction, primary screen, biochemical, fluorescence, TAMRA-labeled TCR probe; inhibition, % at 9.4 µM; AID 651800, 2012; 360,000 tested, 0.37% active; in the data active = inhibition above about 19%;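 also: recombinant mutant TCR 2C K166C tagged with TAMRA read by polarization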
Apaf1 inhib: inhibitors of human Apaf-1 apoptosome, primary screen, biochemical, DEVD-Rh110 fluorescence, uHTS; reconstituted apoptosome caspase-3 activity; Apoptotic protease-activating factor 1 (Homo sapiens), O14727; inhibition, % at 20 µM; 330,000 tested, 0.71% active; AID 489030, 2010; active = inhibition of at least 40% at 20 µM
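Material: reconstituted apoptosome with Apaf-1, cytochrome c, caspase-9, procaspase-3, dATP; medium: pH 7.5 Hepes buffer with CHAPS, BSA, DTT; also added: cytochrome c and DEVD-Rh110 substrate; timing: 30 min plus 50 min, RT; signal: Rh110 fluorescence intensity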
SIAE confirm: human SIAE inhibitors, retest, confirmation, biochemical, fluorescence polarization, FP-Rh probe, triplicate; shares compounds with SIAE primary; SIAE FP-Rh activity-based probe; inhibition, % at 9.66 µM; 2,300 tested, 13% active; AID 1117263, 2014;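 active = mean inhibition of the replicates above the hit cutoff set in the primary screen, cut at about 17% in these data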;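 also: inhibitors lower polarization as more probe stays unbound to SIAE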
Hits are given with their value; - = inactive; . = not tested or not shown.

SMILES	SIAE primary	GSTO1 inh	TDP2 absorb	PAD4 FP inh	TCR CD3 inh	Apaf1 inhib	SIAE confirm
CCN1CCN(Cc2ccc(NC(=O)c3cc(NC(=O)c4nccnc4N)cc(OC)c3)cc2C(F)(F)F)CC1	-	-	-	-	-	-	.
COc1ccccc1-n1c(=O)c2c3c(sc2n2c(=S)[nH]nc12)CCC3	17.6	-	-	-	-	-	-
CC1CCN(S(=O)(=O)c2ccc(F)c(C(=O)O)c2)CC1	24	-	-	-	-	-	-
CC(=O)NC(=S)Nc1ccc(NC(=S)NC(=O)c2cccs2)cc1	-	-	-	-	-	-	.
CC(=O)NCCC(=O)Nc1cc(S(=O)(=O)Nc2ccc(Cl)cc2)ccc1N1CCCC1	17.8	-	-	-	-	-	-
CC(C)(C)NC(=O)c1ccc2c(c1)CCO2	-	-	-	-	-	-	.
O=C(Nc1ccc[n+](CC(=O)c2cccc3ccccc23)c1)c1ccccc1	-	-	-	-	-	-	.
CC1=CC(C)(C)N2C(=O)C3(NCCc4c3[nH]c3ccccc43)c3cccc1c32 (stereo not given)	18	-	-	-	-	-	-
COc1ccc(C/C(C)=N/NC(=O)c2cccnc2)cc1	18	-	-	-	-	-	-
COc1ccc(S(=O)(=O)N(CC(=O)N2CCN(c3ccccc3)CC2)c2ccccc2)cc1	-	-	-	-	-	-	.
CCCc1cc(NC(=O)COC(=O)c2ccc(O)cc2O)n(-c2ccccc2)n1	-	.	-	-	-	-	.
CC(C)(C)OC(=O)N1Cc2[nH]c3ccccc3c2C[C@@H]1C(=O)O	25.7	.	-	-	-	-	-
CC(=O)Nc1ccc(S(=O)(=O)Nc2ccc(Cl)cn2)cc1	88	-	-	-	-	-	-
O=C(CCCCC(=O)Sc1ccccc1)Sc1ccccc1	18.0	.	-	.	-	.	-
O=C(/C=C/c1ccc(Br)cc1)NC(=O)c1ccccc1O	-	-	-	-	-	-	.
O=C(CSc1nc2c(c(=O)n1-c1ccccc1)SCC2)NCC1CCCO1 (stereo not given)	31.5	-	-	-	-	-	-
CC(=O)c1c(C)[nH]c(C(=O)Nc2ccc(Cl)cc2F)c1C	-	-	-	-	-	-	.
Fc1ccccc1-c1ccc(/C=N/Nc2nc3ccccc3[nH]2)o1	35	-	-	-	-	-	35
Cc1nn2c(N3CCOCC3)cc(C(C)C)nc2c1-c1ccccc1	-	-	-	-	-	-	.
CC1(C)CC(=O)C(C=Nc2ccncc2)=C(O)C1	-	-	-	-	-	-	.
Cc1nn(Cc2ccccc2)c(Cl)c1C(=O)NCc1ccc(C)n1C	-	-	-	-	-	-	.
Cc1ccnc(NC(=O)c2cccc(S(=O)(=O)NCc3ccccc3)c2)c1	21	-	-	-	-	-	-
O=Nc1c(-c2cccc([N+](=O)[O-])c2)nc2ncccn12	18.0	-	-	-	-	-	-
CC(C)(C)N(NC(=O)Nc1ccccc1)C(=O)c1ccccc1	-	-	-	-	-	-	.
CCOC(=O)c1cc(C)n(-c2ccc(Cl)cc2)c1C	-	-	-	-	-	-	.
SMILES	SIAE primary	GSTO1 inh	TDP2 absorb	PAD4 FP inh	TCR CD3 inh	Apaf1 inhib	SIAE confirm
CCCCCC(=O)N1CCN(CCN=CC2=C(O)CC(c3ccco3)CC2=O)CC1 (stereo not given)	-	-	-	-	-	-	.
CCOC(=O)c1c(C(=O)OCC)c(C)n(CCc2ccccc2)c1C	31	-	-	-	-	-	20
CCOC(=O)c1c(NC(=O)/C=C/c2ccc3c(c2)OCO3)sc(C)c1CC	-	-	-	-	-	-	.
CCOC(=O)N1CCN(C(=S)NC(=O)c2cccc(OC)c2)CC1	-	.	-	-	-	-	.
Oc1ccc(N=Nc2nc(-c3ccccc3)c(-c3ccccc3)[nH]2)cc1	36.6	-	-	-	-	-	-
CN(C)c1ccc(NC(=O)Nc2ccc3c(c2)c(=O)n(C)n3Cc2ccccc2)cc1	-	.	-	.	-	.	.
COc1cc(/C=C2/C(=O)N(c3ccc(C)c(C)c3)N=C2C)cc([N+](=O)[O-])c1O	-	-	-	-	-	-	.
C[C@@H]1CN([C@@H](C)CO)C(=O)CCCn2nncc2CO[C@H]1CN(C)C	-	.	-	.	-	.	.
O=C(NCC1CCCCC1)c1cc(S(=O)(=O)N2CCOCC2)ccc1F	79	.	-	-	-	-	-
Cc1cccc(NC(=O)Nc2ccccn2)c1C	-	-	-	-	-	-	.
COc1ccc(C(C)(C)C)cc1NC(=O)CCCn1c(=O)oc2ccccc21	75.8	-	-	-	-	-	-
COc1ccc(NC(=O)c2cc3c(Cl)nc4ccccc4c3s2)cc1OC	25.6	-	-	-	-	-	-
O=C(O)c1cccc2cc(-c3ccccc3)oc(=O)c12	-	-	-	-	-	-	.
O=C(Nc1ccc(Br)c2ccccc12)c1ccc2ccccc2c1O	26	-	-	-	-	.	-
Nc1cc(Cl)nc(N/N=C/c2c(O)ccc3ccccc23)n1	18.9	-	-	-	-	-	-
CCN(CC)c1ccc(NC(=S)NC(=O)c2cccs2)cc1	17.5	-	-	-	-	-	-
COC(=O)C1(C(=O)OC)Cc2ccccc2N(S(=O)(=O)c2ccc(C)cc2)C1CC(C)=O (stereo not given)	-	.	-	.	-	.	.
O=C(O)CCc1nn2c3ccccc3n(CC(=O)O)c2nc1=O	30	-	-	-	-	-	-
CCOC(=O)c1cnc2nc(NCc3ccc(OC)c(OC)c3)[nH]n2c1=O	-	-	-	-	-	-	.
CCOC(=O)c1cnc2c(cnn2C)c1Oc1ccc(OC)cc1	-	-	-	-	-	-	.
COCCCNC(=O)c1cc(Sc2ccc(F)cc2)nc2ccccc12	17.5	-	-	-	-	-	-
Cc1nn(C)cc1/C=N\NC(=O)c1csc2c1CCCC2	-	-	-	-	-	-	.
COc1ccc(N=Nc2nc3ccc(Br)cc3n2C)cc1	18.3	-	-	-	-	.	-
CCN(CC(=O)NC(C)C)Cc1nc2c(Br)cc(Br)cc2c(=O)[nH]1	-	-	-	-	-	-	.

High-throughput results deposited in PubChem by several laboratories.
